Test results as given in ChEMBL document CHEMBL1140100, “Flexible cyclic ethers/polyethers as novel P2-ligands for HIV-1 protease inhibitors: design, synthesis, biological evaluation, and protein-ligand X-ray studies” (J Med Chem, 2008).

Experiments:
Protease = Protease (Human immunodeficiency virus 1, UniProt Q9YQ12); test: Inhibition of HIV1 protease
[1] = test system: Human immunodeficiency virus 1; test: Antiviral activity against multidrug-resistant HIV1/A with protease mutation in phytohemagglutininin-activated PBMC assessed as inhibition of p24G protein production; type: functional, organism-based
[2] = test system: Human immunodeficiency virus 1; test: Antiviral activity against HIV1 ERS104 with protease L63P mutation in phytohemagglutininin-activated PBMC assessed as inhibition of p24G protein production; type: functional, organism-based
How it was run: (§1)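 Clinical HIV-1 isolates (ERS104pre as wild-type reference; multidrug-resistant isolates with the listed protease substitutions relative to consensus type B) were tested in phytohemagglutinin-activated human peripheral blood mononuclear cells. The endpoint was inhibition of p24Gag protein production, and IC50 was determined in triplicate.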

[3] = test system: Human immunodeficiency virus 1; test: Antiviral activity against multidrug-resistant HIV1 with protease L10I, K14R, R41K, M46L, I54V, L63P, A71V, V82A, L90M, I93L mutation in phytohemagglutininin-activated PBMC assessed as inhibition of p24Gag protein production; type: functional, organism-based; how it was run: as §1
[4] = test system: Human immunodeficiency virus 1; test: Antiviral activity against HIV1 LAI in human MT2 cells assessed as inhibition of virus-induced cytopathic effect; type: functional, organism-based; details: Human immunodeficiency virus 1, LAI
[5] = test system: Human immunodeficiency virus 1; test: Antiviral activity against multidrug-resistant HIV1 with protease L10I, K14R, L33I, M36I, M46I, F53I, K55R, I62V, L63P, A71V, G73S, V82A, L90M, I93L mutation in phytohemagglutininin-activated PBMC assessed as inhibition of p24G protein production; type: functional, organism-based; how it was run: as §1
[6] = test system: Human immunodeficiency virus 1; test: Antiviral activity against multidrug-resistant HIV1 with protease L10I, K43T, M46L, I54V, L63P, A71V, V82A, L90M, Q92K mutation in phytohemagglutininin-activated PBMC assessed as inhibition of p24G protein production; type: functional, organism-based; how it was run: as §1
[7] = test system: Human immunodeficiency virus 1; test: Antiviral activity against multidrug-resistant HIV1 with protease L10I, V11I, T12E, I15V, L19I, R41K, M46L, L63P, A71T, V82A, L90M mutation in phytohemagglutininin-activated PBMC assessed as inhibition of p24G protein production; type: functional, organism-based; how it was run: as §1
[8] = test system: Human immunodeficiency virus 1; test: Antiviral activity against multidrug-resistant HIV1/C with protease mutation in phytohemagglutininin-activated PBMC assessed as inhibition of p24G protein production; type: functional, organism-based
[9] = test system: Human immunodeficiency virus 1; test: Antiviral activity against multidrug-resistant HIV1 with protease L10I, L24I, I33F, E35D, M36I, N37S, M46L, I54V, R57K, I62V, L63P, A71V, G73S, V82A mutation in phytohemagglutininin-activated PBMC assessed as inhibition of p24G protein production; type: functional, organism-based; how it was run: as §1
[10] = read-out: ID50 (the source's name)

Chain of Protease (Q9YQ12 whole entry): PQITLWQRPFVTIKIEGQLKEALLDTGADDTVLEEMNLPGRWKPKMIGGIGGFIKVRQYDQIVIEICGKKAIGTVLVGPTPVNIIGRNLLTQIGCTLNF

Compound | Ki (Protease) | IC50 [1] | IC50 [2] | IC50 [3] | IC50 [5] | IC50 ([4]; read-out: IC50) | also measured
COc1ccc(S(=O)(=O)N(CC(C)C)C[C@@H](O)[C@H](Cc2ccccc2)NC(=O)O[C@H]2CCCOCOC2)cc1 | 0.15 nM | – | – | – | – | – | –
CC(C)CN(C[C@@H](O)[C@H](Cc1ccccc1)NC(=O)O[C@H]1CO[C@H]2OCC[C@H]21)S(=O)(=O)c1ccc(N)cc1 | – | 3 nM | 3.5 nM | 4 nM | 26 nM | – | IC50 [4, 10]: 1.6 nM
CC(C)c1nc(CN(C)C(=O)N[C@H](C(=O)N[C@@H](Cc2ccccc2)C[C@H](O)[C@H](Cc2ccccc2)NC(=O)OCc2cncs2)C(C)C)cs1 [RITONAVIR] | – | > 1000 nM | 34 nM | > 1000 nM | > 1000 nM | – | IC50 [6]: > 1000 nM; IC50 [7]: > 1000 nM; IC50 [8]: > 1000 nM; IC50 [9]: > 1000 nM
COc1ccc(S(=O)(=O)N(CC(C)C)C[C@@H](O)[C@H](Cc2ccccc2)NC(=O)O[C@H]2CCCOCC2)cc1 | 0.74 nM | – | – | – | – | – | –
COc1ccc(S(=O)(=O)N(CC(C)C)C[C@@H](O)[C@H](Cc2ccccc2)NC(=O)OC2CCCCCC2)cc1 | 27 nM | – | – | – | – | – | –
COc1ccc(S(=O)(=O)N(CC(C)C)C[C@@H](O)[C@H](Cc2ccccc2)NC(=O)OC2COCCOCOCCOC2)cc1 | 6.3 nM | – | – | – | – | > 1000 nM | –
COc1ccc(S(=O)(=O)N(CC(C)C)C[C@@H](O)[C@H](Cc2ccccc2)NC(=O)O[C@@H]2CCCOCOC2)cc1 | 0.16 nM | – | – | – | – | – | –
CC(C)(C)NC(=O)[C@@H]1CN(Cc2cccnc2)CCN1C[C@@H](O)C[C@@H](Cc1ccccc1)C(=O)N[C@H]1c2ccccc2C[C@H]1O | – | > 1000 nM | 26 nM | > 1000 nM | > 1000 nM | – | IC50 [6]: > 1000 nM; IC50 [7]: 290 nM; IC50 [8]: > 1000 nM; IC50 [9]: > 1000 nM
COc1ccc(S(=O)(=O)N(CC(C)C)C[C@@H](O)[C@H](Cc2ccccc2)NC(=O)OC2COCCN(C)CCOC2)cc1 | 19 nM | – | – | – | – | > 1000 nM | –
COc1ccc(S(=O)(=O)N(CC(C)C)C[C@@H](O)[C@H](Cc2ccccc2)NC(=O)O[C@H]2CO[C@H]3OCC[C@H]32)cc1 | – | – | – | – | – | – | IC50 [4, 10]: 1.2 nM
COc1ccc(S(=O)(=O)N(CC(C)C)C[C@@H](O)[C@H](Cc2ccccc2)NC(=O)OC2COCCOCCOC2)cc1 | 16 nM | – | – | – | – | – | –
COc1ccc(S(=O)(=O)N(CC(C)C)C[C@@H](O)[C@H](Cc2ccccc2)NC(=O)OC2COCOC2)cc1 | 0.041 nM | 13 nM | 6 nM | 64 nM | 230 nM | 3.4 nM | IC50 [6]: 110 nM; IC50 [7]: 300 nM; IC50 [8]: 160 nM; IC50 [9]: 330 nM
COc1ccc(S(=O)(=O)N(CC(C)C)C[C@@H](O)[C@H](Cc2ccccc2)NC(=O)O[C@@H]2CCCCOC2)cc1 | 0.81 nM | – | – | – | – | – | –
COc1ccc(S(=O)(=O)N(CC(C)C)C[C@@H](O)[C@H](Cc2ccccc2)NC(=O)OC2COCCOCCOCCOC2)cc1 | 33 nM | – | – | – | – | – | –
COc1ccc(S(=O)(=O)N(CC(C)C)C[C@@H](O)[C@H](Cc2ccccc2)NC(=O)O[C@H]2CCOCOC2)cc1 | 0.16 nM | – | – | – | – | 30 nM | –
COc1ccc(S(=O)(=O)N(CC(C)C)C[C@@H](O)[C@H](Cc2ccccc2)NC(=O)OC2COCCS(=O)(=O)CCOC2)cc1 | 1.9 nM | – | – | – | – | > 1000 nM | –
COc1ccc(S(=O)(=O)N(CC(C)C)C[C@@H](O)[C@H](Cc2ccccc2)NC(=O)O[C@@H]2CCOCOC2)cc1 | – | 20 nM | 20 nM | 220 nM | 340 nM | 4.9 nM | IC50 [6]: 250 nM; IC50 [7]: 360 nM; IC50 [8]: 210 nM; IC50 [9]: 500 nM
CC(C)CN(C[C@@H](O)[C@H](Cc1ccccc1)NC(=O)O[C@H]1CCOC1)S(=O)(=O)c1ccc(N)cc1 | – | 100 nM | 33 nM | 290 nM | 320 nM | – | IC50 [6]: 300 nM; IC50 [7]: 340 nM; IC50 [8]: 230 nM; IC50 [9]: 430 nM
